Laboratory results published in ChEMBL document CHEMBL3877241 (J Med Chem, 2016).

Tests used:
[1] = target: Histone deacetylase 9 (Homo sapiens) (UniProt Q9UKV0); experiment: Inhibition of HDAC9 (unknown origin) at 10 uM preincubated with enzyme followed by acetyl-Lys(trifluoroacetyl)-AMC substrate addition measured after 2 hrs by fluorescence assay relative to control
Summary of the method: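 Fluorogenic HDAC assay in 50 mM Tris-HCl pH 8.0, 137 mM NaCl, 2.7 mM KCl, 1 mM MgCl2. Enzyme pre-incubated with compound delivered in DMSO. Substrate then added: Arg-His-Lys(Ac) at 50 μM for most isoforms, or acetyl-Lys(trifluoroacetyl)-AMC for class IIa. Incubated 2 h at 30 °C, stopped with developer plus trichostatin A, read at Ex/Em 360/460 nm at endpoint. IC50 from 10-dose curves.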

[2] = Therapeutic index, ratio of IC50 for mouse TAMH cells to IC50 for human cancer cells; details: cancer cell lines
[3] = target: Mitogen-activated protein kinase 8 (Homo sapiens, UniProt P45983); experiment: Inhibition of full length human MAPK8 (M1 to Q384 residues) expressed in mammalian expression system assessed as residual activity at 100 nM by KINOMEScan assay relative to control
Summary of the method: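 DiscoveRx KINOMEscan competition binding against ATP sites in a 97-kinase panel, with compound at 100 nM. Binding reported as % of control.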

[4] = target: Mast/stem cell growth factor receptor Kit (Homo sapiens, UniProt P10721); experiment: Inhibition of human KIT (I571 to D952 residues) expressed in bacterial expression system assessed as residual activity at 100 nM by KINOMEScan assay relative to control
Summary of the method: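 Done by DiscoveRx as an ATP-site binding panel covering 97 kinases across the kinome. It measures binding rather than inhibition of phosphate transfer. The compound was tested at 100 nM, and the result is expressed as percent of control binding.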

[5] = system: MOLM-14; experiment: Induction of apoptosis in human MOLM14 cells assessed as necrotic cells at 0.75 uM after 48 hrs by Annexin-V FITC/propidium iodide staining based flow cytometry (reference value: 0.1%); type: functional
Summary of the method: (§1)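 MOLM-14 cells treated 48 h at the stated concentrations; doxorubicin as positive control. Stained with Annexin V-FITC and propidium iodide and analysed by flow cytometry (at least 10,000 events). Gated quadrants: Annexin V−/PI− viable, Annexin V+/PI− early apoptotic, Annexin V+/PI+ late apoptotic.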

[6] = target: Histone deacetylase 7 (Homo sapiens) (UniProt Q8WUI4); experiment: Inhibition of human recombinant N-terminal GST-tagged HDAC7 (518 to 991 residues) expressed in insect cells at 10 uM preincubated with enzyme followed by […] addition measured after 2 hrs by fluorescence assay relative to control
Summary of the method: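 HDAC enzyme in Tris-HCl pH 8.0 buffer with NaCl, KCl and MgCl2 was pre-incubated with compound from DMSO. Substrate was then added and the reaction ran 2 h at 30 °C. It was stopped with developer containing trichostatin A, and fluorescence (Ex/Em 360/460 nm) was read at plateau. Single test concentration 10 µM.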

[7] = target: Phosphatidylinositol 4,5-bisphosphate 3-kinase catalytic subunit gamma isoform (Homo sapiens, UniProt P48736); experiment: Inhibition of human PI3Kgamma (S144 to A1102 residues) expressed in mammalian expression system assessed as residual activity at 100 nM by KINOMEScan assay relative to control
Summary of the method: (§2)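 DiscoveRx competition-binding panel of 97 kinases, measuring binding to the kinase ATP site rather than catalytic turnover. The test compound was run at a single 100 nM concentration. Results are given as % of control binding.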

[8] = Antiproliferative activity against human MCF7 cells after 72 hrs by MTT assay; type: functional, cell-based; details: MCF7, 72 h
[9] = target: Mitogen-activated protein kinase 10 (Homo sapiens, UniProt P53779); experiment: Inhibition of human MAPK10 (V28 to Q422 residues) expressed in mammalian expression system assessed as residual activity at 100 nM by KINOMEScan assay relative to control; summary of the method: as §2
[10] = target: Receptor-type tyrosine-protein kinase FLT3 (Homo sapiens) (UniProt P36888); experiment: Inhibition of FLT3 (unknown origin) at 0.1 uM preincubated for 20 mins followed by [33P]ATP addition measured after 120 mins by Hotspot assay relative to control
Summary of the method: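 Radiometric HotSpot kinase assay. Buffer: 20 mM HEPES pH 7.5, 10 mM MgCl2, 1 mM EGTA, 0.02% Brij35, 0.02 mg/mL BSA, 0.1 mM Na3VO4, 2 mM DTT, 1% DMSO. Compound added about 20 min before ATP/[33P]ATP (10 μM final). Reactions run 120 min at 25 °C, spotted on P81 filters and washed in phosphoric acid. Activity expressed relative to DMSO after background subtraction. Single-concentration panel at 100 nM in duplicate.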

[11] = system: MOLM-14; experiment: Induction of apoptosis in human MOLM14 cells assessed as live cells at 1.5 uM after 48 hrs by Annexin-V FITC/propidium iodide staining based flow cytometry (reference value: 94 to 94.1%); type: functional
[12] = target: Histone deacetylase 11 (Homo sapiens, UniProt Q96DB2); experiment: Inhibition of human recombinant N-terminal His-tagged HDAC11 (1 to 347 residues) expressed in baculovirus infected insect cells preincubated with enzyme followed by fluorogenic Arg-His-Lys-Lys(Ac)-AMC substrate addition measured after 2 hrs by fluorescence assay relative to control
[13] = cells; type: functional, cell-based; details: Homo sapiens, HEL 92.1.7, 36 h
[14] = target: Polyamine deacetylase HDAC10 (Homo sapiens, UniProt Q969S8); experiment: Inhibition of HDAC10 (unknown origin) preincubated with enzyme followed by fluorogenic Arg-His-Lys-Lys(Ac)-AMC substrate addition measured after 2 hrs by fluorescence assay
[15] = system: MOLM-14; experiment: Induction of apoptosis in human MOLM14 cells assessed as necrotic cells at 3 uM after 48 hrs by Annexin-V FITC/propidium iodide staining based flow cytometry (reference value: 0.1%); type: functional; summary of the method: as §1

Sequence of Mitogen-activated protein kinase 10 (P53779 whole entry, the tested form may be a part): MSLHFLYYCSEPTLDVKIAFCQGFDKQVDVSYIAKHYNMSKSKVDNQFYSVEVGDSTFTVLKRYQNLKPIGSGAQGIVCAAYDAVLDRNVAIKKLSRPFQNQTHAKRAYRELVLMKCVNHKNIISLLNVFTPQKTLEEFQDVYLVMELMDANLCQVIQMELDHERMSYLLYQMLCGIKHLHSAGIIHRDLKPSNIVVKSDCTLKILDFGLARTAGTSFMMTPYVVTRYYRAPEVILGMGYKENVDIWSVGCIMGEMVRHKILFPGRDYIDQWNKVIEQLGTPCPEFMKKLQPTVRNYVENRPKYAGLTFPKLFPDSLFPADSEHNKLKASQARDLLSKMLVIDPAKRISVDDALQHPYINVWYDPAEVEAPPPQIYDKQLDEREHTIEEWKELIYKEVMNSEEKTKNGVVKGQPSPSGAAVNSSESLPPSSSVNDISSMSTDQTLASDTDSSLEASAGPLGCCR
Sequence of Polyamine deacetylase HDAC10 (Q969S8 whole entry): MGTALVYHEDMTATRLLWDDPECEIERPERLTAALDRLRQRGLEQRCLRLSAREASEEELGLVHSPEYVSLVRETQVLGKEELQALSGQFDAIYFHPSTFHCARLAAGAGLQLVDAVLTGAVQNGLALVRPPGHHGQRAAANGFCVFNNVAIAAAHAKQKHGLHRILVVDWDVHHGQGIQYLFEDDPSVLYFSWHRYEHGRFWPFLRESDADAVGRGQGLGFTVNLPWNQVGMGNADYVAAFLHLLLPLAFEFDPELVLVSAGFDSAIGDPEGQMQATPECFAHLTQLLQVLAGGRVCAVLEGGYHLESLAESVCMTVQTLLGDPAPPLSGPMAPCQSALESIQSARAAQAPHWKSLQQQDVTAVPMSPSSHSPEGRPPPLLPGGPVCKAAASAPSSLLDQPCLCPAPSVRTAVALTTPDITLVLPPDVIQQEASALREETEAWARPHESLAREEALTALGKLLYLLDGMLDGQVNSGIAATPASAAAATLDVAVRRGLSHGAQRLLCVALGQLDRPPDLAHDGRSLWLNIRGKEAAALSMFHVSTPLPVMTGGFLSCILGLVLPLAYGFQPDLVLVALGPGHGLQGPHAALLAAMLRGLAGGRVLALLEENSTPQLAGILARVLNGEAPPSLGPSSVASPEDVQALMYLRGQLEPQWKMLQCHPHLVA
Sequence of Receptor-type tyrosine-protein kinase FLT3 (Homo sapiens) (P36888 whole entry): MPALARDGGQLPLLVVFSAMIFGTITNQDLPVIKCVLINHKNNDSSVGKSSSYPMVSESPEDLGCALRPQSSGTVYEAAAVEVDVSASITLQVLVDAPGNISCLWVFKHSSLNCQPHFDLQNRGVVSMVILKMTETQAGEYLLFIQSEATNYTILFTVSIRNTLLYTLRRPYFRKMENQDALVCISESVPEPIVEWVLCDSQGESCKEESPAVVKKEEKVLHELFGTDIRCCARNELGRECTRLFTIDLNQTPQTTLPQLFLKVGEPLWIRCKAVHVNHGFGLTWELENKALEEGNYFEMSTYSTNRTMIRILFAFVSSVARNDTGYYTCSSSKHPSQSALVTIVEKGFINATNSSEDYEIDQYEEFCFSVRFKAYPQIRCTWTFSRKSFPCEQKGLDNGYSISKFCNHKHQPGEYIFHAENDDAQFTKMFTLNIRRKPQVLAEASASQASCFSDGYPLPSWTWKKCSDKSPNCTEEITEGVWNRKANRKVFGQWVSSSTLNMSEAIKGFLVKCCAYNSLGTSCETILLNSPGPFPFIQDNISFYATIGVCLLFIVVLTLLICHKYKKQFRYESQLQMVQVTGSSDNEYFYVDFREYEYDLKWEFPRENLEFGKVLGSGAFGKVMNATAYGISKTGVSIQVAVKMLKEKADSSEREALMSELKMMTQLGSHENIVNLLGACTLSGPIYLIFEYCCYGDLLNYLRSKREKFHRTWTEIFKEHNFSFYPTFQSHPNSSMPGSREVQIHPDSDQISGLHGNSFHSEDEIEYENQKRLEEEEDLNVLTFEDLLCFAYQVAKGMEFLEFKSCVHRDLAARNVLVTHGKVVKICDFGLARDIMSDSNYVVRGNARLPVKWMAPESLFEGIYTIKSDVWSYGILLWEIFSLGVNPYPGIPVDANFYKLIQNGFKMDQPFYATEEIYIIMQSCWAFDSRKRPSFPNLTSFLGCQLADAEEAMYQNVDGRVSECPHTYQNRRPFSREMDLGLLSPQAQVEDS
Sequence of Histone deacetylase 7 (Homo sapiens) (Q8WUI4 whole entry, the tested form may be a part): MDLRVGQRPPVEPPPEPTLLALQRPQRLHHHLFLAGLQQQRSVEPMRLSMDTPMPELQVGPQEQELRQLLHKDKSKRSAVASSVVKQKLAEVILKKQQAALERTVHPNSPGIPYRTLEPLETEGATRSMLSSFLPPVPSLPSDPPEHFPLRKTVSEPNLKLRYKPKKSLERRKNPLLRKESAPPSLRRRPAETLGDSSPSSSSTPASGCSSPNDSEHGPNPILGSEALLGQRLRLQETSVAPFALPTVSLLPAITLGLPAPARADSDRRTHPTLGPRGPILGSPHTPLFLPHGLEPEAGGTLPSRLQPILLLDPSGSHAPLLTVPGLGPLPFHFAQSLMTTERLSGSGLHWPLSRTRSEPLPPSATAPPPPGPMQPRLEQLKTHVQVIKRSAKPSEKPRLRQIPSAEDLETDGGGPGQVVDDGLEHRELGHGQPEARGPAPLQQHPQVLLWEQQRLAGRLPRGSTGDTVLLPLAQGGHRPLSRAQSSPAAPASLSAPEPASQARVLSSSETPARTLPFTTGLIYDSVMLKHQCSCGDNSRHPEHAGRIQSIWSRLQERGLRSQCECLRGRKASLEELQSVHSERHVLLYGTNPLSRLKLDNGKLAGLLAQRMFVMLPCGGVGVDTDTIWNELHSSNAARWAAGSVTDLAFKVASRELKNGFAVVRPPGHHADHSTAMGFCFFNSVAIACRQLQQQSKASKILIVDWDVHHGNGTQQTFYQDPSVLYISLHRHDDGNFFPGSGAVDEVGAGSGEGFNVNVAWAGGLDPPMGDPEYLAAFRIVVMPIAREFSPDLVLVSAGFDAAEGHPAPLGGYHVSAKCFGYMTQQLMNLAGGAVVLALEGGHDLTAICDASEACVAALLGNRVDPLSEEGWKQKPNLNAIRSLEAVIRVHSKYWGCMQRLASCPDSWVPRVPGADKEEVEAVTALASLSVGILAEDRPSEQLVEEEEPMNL
Sequence of Mast/stem cell growth factor receptor Kit (P10721 whole entry, the tested form may be a part): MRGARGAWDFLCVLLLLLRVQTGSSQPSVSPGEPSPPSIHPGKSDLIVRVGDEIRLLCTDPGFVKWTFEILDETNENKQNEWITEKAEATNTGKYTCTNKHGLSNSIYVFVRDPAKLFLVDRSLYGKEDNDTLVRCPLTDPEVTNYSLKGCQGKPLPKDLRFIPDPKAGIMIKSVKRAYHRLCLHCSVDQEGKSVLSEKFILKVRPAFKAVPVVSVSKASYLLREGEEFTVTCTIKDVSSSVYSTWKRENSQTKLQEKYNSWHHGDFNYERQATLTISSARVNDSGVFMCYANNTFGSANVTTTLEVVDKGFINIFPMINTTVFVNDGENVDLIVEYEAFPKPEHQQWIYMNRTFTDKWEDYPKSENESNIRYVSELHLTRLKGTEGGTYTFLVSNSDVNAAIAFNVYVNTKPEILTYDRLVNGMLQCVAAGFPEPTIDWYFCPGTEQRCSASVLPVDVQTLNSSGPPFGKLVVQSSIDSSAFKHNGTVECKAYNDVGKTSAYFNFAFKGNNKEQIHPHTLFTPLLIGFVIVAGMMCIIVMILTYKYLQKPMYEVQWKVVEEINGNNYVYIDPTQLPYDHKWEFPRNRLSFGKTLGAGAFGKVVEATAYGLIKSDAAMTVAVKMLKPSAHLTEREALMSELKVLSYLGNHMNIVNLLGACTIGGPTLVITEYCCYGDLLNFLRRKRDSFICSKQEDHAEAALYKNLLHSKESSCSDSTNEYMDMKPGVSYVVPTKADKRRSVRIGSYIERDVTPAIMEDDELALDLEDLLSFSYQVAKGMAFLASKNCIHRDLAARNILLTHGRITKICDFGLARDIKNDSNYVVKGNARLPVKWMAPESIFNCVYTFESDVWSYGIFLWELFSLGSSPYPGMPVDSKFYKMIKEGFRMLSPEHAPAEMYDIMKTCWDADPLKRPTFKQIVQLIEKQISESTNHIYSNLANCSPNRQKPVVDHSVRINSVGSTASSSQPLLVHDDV
Sequence of Histone deacetylase 9 (Homo sapiens) (Q9UKV0 whole entry, canonical isoform): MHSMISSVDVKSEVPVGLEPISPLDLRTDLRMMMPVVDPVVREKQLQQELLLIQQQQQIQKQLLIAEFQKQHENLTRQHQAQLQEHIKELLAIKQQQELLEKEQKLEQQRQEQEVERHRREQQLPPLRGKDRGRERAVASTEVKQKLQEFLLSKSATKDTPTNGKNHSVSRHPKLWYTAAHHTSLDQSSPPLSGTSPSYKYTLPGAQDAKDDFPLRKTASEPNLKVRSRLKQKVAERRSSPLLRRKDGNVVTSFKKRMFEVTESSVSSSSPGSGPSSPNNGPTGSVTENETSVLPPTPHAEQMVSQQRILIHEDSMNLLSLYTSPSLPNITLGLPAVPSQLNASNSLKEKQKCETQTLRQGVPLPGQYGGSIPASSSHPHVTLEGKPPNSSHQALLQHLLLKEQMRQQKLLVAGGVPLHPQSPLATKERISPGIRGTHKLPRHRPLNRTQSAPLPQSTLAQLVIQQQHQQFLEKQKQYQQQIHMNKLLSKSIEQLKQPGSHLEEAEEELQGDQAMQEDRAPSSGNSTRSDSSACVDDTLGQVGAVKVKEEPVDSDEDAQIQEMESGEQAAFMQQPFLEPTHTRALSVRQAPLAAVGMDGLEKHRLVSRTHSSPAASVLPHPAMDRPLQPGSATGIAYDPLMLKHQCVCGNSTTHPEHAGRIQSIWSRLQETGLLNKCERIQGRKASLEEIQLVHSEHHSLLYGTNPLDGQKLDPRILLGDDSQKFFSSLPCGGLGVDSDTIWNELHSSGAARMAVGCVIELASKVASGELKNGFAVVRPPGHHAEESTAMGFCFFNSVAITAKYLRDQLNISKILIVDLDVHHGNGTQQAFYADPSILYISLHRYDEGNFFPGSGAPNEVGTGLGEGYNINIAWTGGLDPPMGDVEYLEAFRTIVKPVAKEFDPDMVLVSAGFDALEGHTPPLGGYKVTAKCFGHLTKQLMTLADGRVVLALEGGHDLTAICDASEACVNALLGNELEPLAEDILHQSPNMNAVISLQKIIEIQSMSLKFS

**Q.** Which inhibition [1] does the source give for O=C(CCCCCCOc1ccc2cc1COC/C=C/COCc1cccc(c1)-c1ccnc(n1)N2)NO here?
**A.** 14%

**Q.** And the selectivity ratio [2]?
**A.** 8.7

**Q.** What about the Activity [3] of the same molecule?
**A.** 26%

**Q.** What about the Activity [4] of the same molecule?
**A.** 21%

**Q.** And the Activity [5]?
**A.** 0%

**Q.** And the inhibition [6]?
**A.** 1.3%

**Q.** And the Activity [7]?
**A.** 5.7%

**Q.** And the IC50 [8]?
**A.** 1470 nM

**Q.** And the Activity [9]?
**A.** 29%

**Q.** And the inhibition [10]?
**A.** 67%

**Q.** What about the Activity [11] of the same molecule?
**A.** 74.1%

**Q.** And the IC50 [12]?
**A.** 930 nM

**Q.** What about the IC50 [13] of the same molecule?
**A.** 940 nM

**Q.** And the IC50 [14]?
**A.** 80 nM

**Q.** What about the Activity [15] of the same molecule?
**A.** 1.3%
